Data on 16 molecules can be found in ChEMBL document CHEMBL4680167, “Synthesis and SARs of dopamine derivatives as potential inhibitors of influenza virus PA endonuclease” (Eur J Med Chem, 2020).

Usually EC50 stands for the concentration giving half of the maximal effect. By CC50 is commonly meant the concentration giving 50% cytotoxicity. A word on the Kd: it is the equilibrium constant for the complex coming apart.

Series [1] has as its system Influenza A virus. As to the kind of experiment: Antiviral activity against Influenza A virus (A/WSN/1933(H1N1)) infected in dog MDCK cells assessed as reduction in virus-induced cytopathic effect incubated for 48 hrs by MTT assay. The class given is functional, organism-based. The method in brief: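 MDCK cells (DMEM, 10% FBS, 37 °C, 5% CO2) were seeded overnight and infected with 100 TCID50 (MOI 3.5×10^-3) of A/WSN/33 for 1 h. Compounds were added at increasing concentrations and cells were cultured about 48 h in FBS-free medium with 0.6 µg/mL TPCK-trypsin. Read-out was MTT, formazan dissolved in DMSO, A570, with CPE checked by microscopy. Triplicates; EC50 is the concentration giving 50% cell protection.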
On the technique in general: Cytopathic effects are the visible damage that an infection or toxin causes in cultured cells.

Series [2] is described as follows: Cytotoxicity against dog MDCK cells assessed as reduction in cell viability incubated for 48 hrs by MTT assay. Format: cell-based, Canis lupus familiaris. The method in brief:
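Uninfected MDCK cells were seeded overnight, then exposed to increasing compound concentrations or 0.1% DMSO blank for 48 h. Viability was read by MTT; CC50 is the concentration killing 50% of cells.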
For orientation: Tetrazolium assays rely on reduction of a dye to a coloured formazan, in cell work by metabolically active cells.

A short description of series [3]: Selectivity index, ratio of CC50 for dog MDCK cells to EC50 for Influenza A virus (A/WSN/1933(H1N1)) infected in dog MDCK cells. Format: toxicity, cell-based. Conditions: read-out: Ratio CC50/EC50.
Series [4] relates to Influenza A virus. Nature of the series: (§1) Binding affinity to recombinant Influenza A virus (A/USA:Huston/AA/1945 H1N1)) N-terminal His6-tagged PA endonuclease assessed as dissociation constant by SPR analysis. The procedure, abridged: (§2)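 For SPR, compounds were printed in 5 repeats on a photo-cross-linker chip. The surface was primed with HBS-EP (10 mM HEPES pH 7.0, 150 mM NaCl, 3 mM EDTA, 0.005% P20), then with running buffer (PBS, 5% DMSO). PA_N at 10, 20, 40, 80 and 160 nM in running buffer was injected 600 s at 0.5 µL/s, followed by 360 s dissociation.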
(In general: SPR reads the build-up and loss of mass on a sensor chip optically.)

The nature of series [5]: as §1. The method in brief: as §2
Series [6] is described as follows: Inhibition of recombinant Influenza A virus (A/USA:Huston/AA/1945 H1N1)) N-terminal His6-tagged PA endonuclease using 6FAM-TGGCAATATCAGCTCCACA-MGBN DNA probe as substrate by TR-FRET assay. The method in brief:
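Recombinant PA_N cleavage was followed by FRET on a TaqMan-like probe: 5'-FAM, 19 nucleotides, 3'-MGBNFQ quencher, excitation 492 nm. Cleavage frees FAM fluorescence. Percentage inhibition was plotted against log compound concentration; mean ± SD of eleven independent experiments.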

In the case of `O=C(NCCc1ccc(O)c(O)c1)c1cc(O)c(O)c(O)c1`, in the series on Influenza A virus [1], the EC50 was more than 30 µM.

On to `O=C(CCc1ccc(O)c(O)c1)N1CCc2cc(O)c(O)cc2C1`, for which the 50% cytotoxic concentration (CC50) at 48 h in series [2] was 197 µM. In series [3], the selectivity ratio was 10.6. Also, the EC50 in the series with Influenza A virus [1] came out at 18.6 µM.

Take `O=C(Cc1ccc(O)c(O)c1)N1CCc2cc(O)c(O)cc2C1`: the half-maximal cytotoxic concentration (CC50) at 48 h in series [2] turned out to be 151 µM. In addition, the selectivity ratio in series [3] was determined as 58.5. For the same molecule, the Activity entry in the series on Influenza A virus [4] is “Dose-dependent effect”. For the same molecule, in series [5], the Kd was determined as 0.0942 µM. Also, the EC50 in series [6] was 0.489 µM; with Influenza A virus [1] it was 2.58 µM.

Turning to `O=C(NCCc1ccc(O)c(O)c1)c1ccc(O)c(O)c1`, the CC50 at 48 h in series [2] stood at 154 µM. Besides, in series [3], the selectivity ratio turned out to be 15. For the same molecule, in the series with Influenza A virus [1], the 50% effective concentration (EC50) came to 10.2 µM.

As for `O=C(Cc1ccc(O)c(O)c1)NCCc1ccc(O)c(O)c1`, the CC50 at 48 h in series [2] is more than 200 µM. Besides, in series [3], the selectivity ratio is more than 81.3. The Activity entry in the series with Influenza A virus [4] was “Dose-dependent effect”. Also, the Kd in series [5] came out at 0.0263 µM. Also, the EC50 in series [6] stood at 0.312 µM; in the series on Influenza A virus [1] it was 2.46 µM.

Turning to `O=C(NCCc1ccc(O)c(O)c1)c1cccc(O)c1`, the CC50 at 48 h in series [2] was more than 200 µM. Besides, the selectivity ratio in series [3] was more than 15.3. The EC50 in the series on Influenza A virus [1] worked out at 13.1 µM.

`O=C(c1ccc(O)c(O)c1)N1CCc2cc(O)c(O)cc2C1`: the CC50 at 48 h in series [2] was 133 µM. Also, the selectivity ratio in series [3] is 43. The EC50 in series [6] was 0.577 µM; with Influenza A virus [1] it was 3.1 µM.

Turning to `O=C(NCCc1ccc(O)c(O)c1)c1ccc(O)cc1`, the CC50 at 48 h in series [2] is more than 200 µM. In addition, in series [3], the selectivity ratio was more than 25.2. For the same molecule, in the series on Influenza A virus [1], the EC50 is 12.7 µM.

For the molecule `Oc1ccc(CCNC(=S)Cc2ccc(O)c(O)c2)cc1O`, in series [2], the 50% cytotoxic concentration (CC50) at 48 h was more than 200 µM. The selectivity ratio in series [3] is more than 45.7. Besides, the EC50 turned out to be 1.29 µM in series [6] and 7.01 µM in the series on Influenza A virus [1].

As for `O=C(CCc1ccc(O)c(O)c1)NCCc1ccc(O)c(O)c1`, the cytotoxic concentration (CC50) at 48 h in series [2] is more than 200 µM. In addition, the selectivity ratio in series [3] is more than 64.8. In addition, the concentration for a half-maximal effect (EC50) in series [6] came out at 0.842 µM; with Influenza A virus [1], 4.94 µM.

For `O=C(NCCc1ccc(O)c(O)c1)c1ccccc1O`, the EC50 in the series with Influenza A virus [1] was more than 30 µM.

Consider `O=C(Cc1ccc(O)c(O)c1)OCCc1ccc(O)c(O)c1` [BLAPSIN A], for which, in the series with Influenza A virus [1], the EC50 was more than 30 µM.

Turning to `CCC(CC)[C@H](NC(C)=O)[C@@H]1[C@H](O)[C@@H](C(=O)O)C[C@H]1NC(=N)N` [PERAMIVIR ANHYDROUS], the CC50 at 48 h in series [2] is more than 200 µM. For the same molecule, the selectivity ratio in series [3] was more than 38. In addition, the 50% effective concentration (EC50) in the series on Influenza A virus [1] stood at 5.26 µM.

For the molecule `O=C(NCCc1ccc(O)c(O)c1)c1cccc(O)c1O`, the 50% effective concentration (EC50) in the series on Influenza A virus [1] was more than 30 µM.

In the case of `O=C1c2cc(=O)ccn2N([C@@H]2c3ccccc3SCc3c2ccc(F)c3F)[C@@H]2COCCN12`, the Kd in series [5] was determined as 0.000208 µM.

In the case of `O=C(O[C@@H]1Cc2c(O)cc(O)cc2O[C@@H]1c1cc(O)c(O)c(O)c1)c1cc(O)c(O)c(O)c1` [EPIGALOCATECHIN GALLATE], the cytotoxic concentration (CC50) at 48 h in series [2] is more than 200 µM. Further, in series [3], the selectivity ratio is more than 6.9. Also, the dissociation constant (Kd) in series [5] was determined as 0.956 µM. The EC50 is 6.45 µM in series [6] and 28.9 µM in the series on Influenza A virus [1].
